Experimental data: PMC5656813 (Arthritis & Rheumatology (Hoboken, N.j.), 2017)

Legend:
[1] = tested on: patients with RA who had had an insufficient response to MTX; conditions: cited from earlier work
[2] = cited from earlier work
JAK‐1 = conditions: cited from earlier work
[3] = Studies 1 and 2, steady‐state plasma PK of filgotinib and its major metabolite; assay type: in vivo, human; conditions: for Tmax of major metabolite, steady state: median (range)
Summary of the method: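 RA patients on stable methotrexate took oral test compound or placebo capsules for 4 weeks: 200 mg once daily or 100 mg twice daily (study 1), or 30, 75, 150 or 300 mg once daily (study 2). In a subset (12 and 15 patients), plasma parent and major metabolite were sampled predose and 1, 2, 3, 5 and 8 h after the morning dose, at week 2 or 4. Descriptive statistics were calculated by dose.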

[4] = after filgotinib 30 mg once daily, study 2, arithmetic mean (coefficient of variation)
[5] = after filgotinib 75 mg once daily, study 2, arithmetic mean
[6] = after filgotinib 100 mg twice daily, study 1, arithmetic mean (coefficient of variation)
[7] = after filgotinib 150 mg once daily, study 2, arithmetic mean (coefficient of variation)
[8] = after filgotinib 200 mg once daily, study 1, arithmetic mean (coefficient of variation)
[9] = after filgotinib 300 mg once daily, study 2, arithmetic mean (coefficient of variation)

## CC[C@@H]1CN(C(=O)NCC(F)(F)F)C[C@@H]1c1cnc2cnc3[nH]ccc3n12 [ABT‐494]
[1]
  effect on natural killer (NK) cells: decreased
[1]; middle and higher doses, within 4 weeks
  effect on hemoglobin: decline in hemoglobin

## Nc1nc2cccc(-c3ccc(CN4CCS(=O)(=O)CC4)cc3)n2n1 [major metabolite]
[2]
  half‐life: ~1 days
[2]; in humans
  overall exposure of metabolite, higher than that of filgotinib: ~15 fold
JAK‐1
  JAK‐1 inhibition potency of metabolite, lower than filgotinib: ~10 fold
[3]; 30–300 mg range
  dose proportionality of PK: essentially dose proportional
[3]; [4]
  AUCtau of major metabolite, steady state: 11.2 (52.2) μg.hour/ml
  Cmax of major metabolite, steady state: 0.582 (48.5) μg/ml
[3]; after filgotinib 30 mg once daily, study 2
  Tmax of major metabolite, steady state: 5 (1–8) hours
[3]; [5]
  AUCtau of major metabolite, steady state: 26.0 µg·h/mL
  Cmax of major metabolite, steady state: 1.46 µg/mL
[3]; after filgotinib 75 mg once daily, study 2
  Tmax of major metabolite, steady state: 5.5 (3–8) hours
[3]; [6]
  AUCtau of major metabolite, steady state: 33.1 (26.3) μg.hour/ml
  Cmax of major metabolite, steady state: 3.18 (25.0) μg/ml
[3]; after filgotinib 100 mg twice daily, study 1
  Tmax of major metabolite, steady state: 2 (0–5) hours
[3]; [7]
  AUCtau of major metabolite, steady state: 75.9 (31.0) μg.hour/ml
  Cmax of major metabolite, steady state: 3.79 (26.5) μg/ml
[3]; after filgotinib 150 mg once daily, study 2
  Tmax of major metabolite, steady state: 3 (2–5) hours
[3]; [8]
  AUCtau of major metabolite, steady state: 71.8 (31.3) μg.hour/ml
  Cmax of major metabolite, steady state: 3.77 (23.6) μg/ml
[3]; after filgotinib 200 mg once daily, study 1
  Tmax of major metabolite, steady state: 3 (1–5) hours
[3]; [9]
  AUCtau of major metabolite, steady state: 93.9 (20.4) μg.hour/ml
  Cmax of major metabolite, steady state: 4.62 (9.98) μg/ml
[3]; after filgotinib 300 mg once daily, study 2
  Tmax of major metabolite, steady state: 3 (3–8) hours
[3]; in vivo
  time of dosing to attain steady state: ≤ 4 days
[3]; steady state, 75–300 mg dose range
  exposure to major metabolite, higher than exposure to parent filgotinib: 13 fold
